# Source: PMC9056355 (RSC Advances, 2020)
# Tests used:
# [1] = tested on: 5-HT concentration in the mice brain; test: Determination of brain 5-HT concentration by ELISA; assay type: in vivo; settings: 40 mg kg^-1, 1 h after administration, n = 8 (Fig. 5)
# mice (immobility in FST) = test: Forced swimming test; assay type: in vivo, Kunming mice; settings: for Relationship between dose and antidepressant activity in FST: mice, 10, 20 and 40 mg kg^-1 (Fig. 3); for Antidepressant activity in FST, significance compared with the control group: mice, 40 mg kg^-1
# How it was run: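 Kunming mice (18–22 g) with free access to food and water; test compound in 0.5% methylcellulose or DMSO, given by intraperitoneal or subcutaneous injection at 40 mg kg−1; fluoxetine as positive control; test time 0.5 h. Read-out is immobility duration (s) and DID (%), compared with the control group by one-way ANOVA. A dose series of 10, 20 and 40 mg kg−1 was also run.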
# 5-HT1A receptor = target: T1, 5-HT1A receptor (Homo sapiens, UniProt P08908); test: biochemical
# T1 sequence (P08908 1-422): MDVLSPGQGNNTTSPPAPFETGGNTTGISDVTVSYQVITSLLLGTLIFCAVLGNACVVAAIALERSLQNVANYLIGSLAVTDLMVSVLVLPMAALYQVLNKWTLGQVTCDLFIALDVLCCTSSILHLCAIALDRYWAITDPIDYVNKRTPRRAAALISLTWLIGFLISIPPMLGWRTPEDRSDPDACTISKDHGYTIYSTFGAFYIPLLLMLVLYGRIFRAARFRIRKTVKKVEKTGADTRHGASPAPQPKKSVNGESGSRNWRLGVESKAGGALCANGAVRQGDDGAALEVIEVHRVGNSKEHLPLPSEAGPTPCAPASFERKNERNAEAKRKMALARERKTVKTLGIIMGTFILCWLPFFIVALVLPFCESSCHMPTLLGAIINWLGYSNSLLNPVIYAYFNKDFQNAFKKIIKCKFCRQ
# [2] = tested on: spontaneous locomotor activity of mice; test: Open-field test; assay type: in vivo; settings: 40 mg kg^-1, administered 1 h before the test, n = 8 (Fig. 6)
# How it was run: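 Kunming mice given test compound at 40 mg kg−1 (0.5% methylcellulose or DMSO vehicle; intraperitoneal or subcutaneous) 1 h before placement in a novel open field. Spontaneous activity is counted as line crossings (locomotion), rearing (standing on hind legs) and grooming. n = 8 per group, values as mean ± SEM.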
# mice (immobility in TST) = test: Tail suspension test; assay type: in vivo; settings: 40 mg kg^-1, n = 8 (Fig. 4)
# How it was run: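 Tail suspension test in Kunming mice (18–22 g), used as a second behavioural-despair model to confirm FST findings. Test compound at 40 mg kg−1 in 0.5% methylcellulose or DMSO, injected intraperitoneally or subcutaneously; fluoxetine at the same dose as positive control. Groups compared with control by one-way ANOVA.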
Structure (SMILES),"Antidepressant activity in FST, significance compared with the control group (mice (immobility in FST))",Ki (5-HT1A receptor) [nM],other results
"CNCCC(Oc1ccc(C(F)(F)F)cc1)c1ccccc1 (centres unmarked) [Fluoxetine, reference compound]",,,"Effect on brain 5-HT concentration [1]: significantly (p < 0.05) increased the 5-HT concentration; Relationship between dose and antidepressant activity in FST (mice (immobility in FST)): as the dose increases, the antidepressant activity increases"
"CC(=O)Nc1cccc(OCc2nnc(SCc3ccc(C(F)(F)F)cc3)o2)c1 [Compound 10j, N-(3-((5-((4-Trifluoromethylbenzyl)thio)-1,3,4-oxadiazol-2-yl)methoxy)phenyl)acetamide]",high significant,4.14 ± 0.16,
"O=C1CCc2ccc(OCc3nnc(SCc4ccc(Cl)cc4)o3)cc2N1 [Compound 5g, 7-((5-((4-Chlorobenzyl)thio)-1,3,4-oxadiazol-2-yl)methoxy)-3,4-dihydroquinolin-2(1H)-one]",,1.77 ± 0.14,
"O=C1CCc2ccc(OCc3nnc(SCc4ccc(F)cc4)o3)cc2N1 [Compound 5f, 7-((5-((4-Fluorobenzyl)thio)-1,3,4-oxadiazol-2-yl)methoxy)-3,4-dihydroquinolin-2(1H)-one]",significant,,
"CC(=O)Nc1cccc(OCc2nnc(SCc3ccccc3Cl)o2)c1 [Compound 10e, N-(3-((5-((2-Chlorobenzyl)thio)-1,3,4-oxadiazol-2-yl)methoxy)phenyl)acetamide]",high significant,2.01 ± 0.18,
"CC(=O)Nc1cccc(OCc2nnc(SCc3cccc(Cl)c3)o2)c1 [Compound 10f, N-(3-((5-((3-Chlorobenzyl)thio)-1,3,4-oxadiazol-2-yl)methoxy)phenyl)acetamide]",significant,,
"CC(=O)Nc1cccc(OCc2nnc(SCc3ccc(Cl)cc3)o2)c1 [Compound 10g, N-(3-((5-((4-Chlorobenzyl)thio)-1,3,4-oxadiazol-2-yl)methoxy)phenyl)acetamide]",high significant,1.68 ± 0.13,"Effect on brain 5-HT concentration [1]: significantly (p < 0.05) increased the 5-HT concentration; Exploratory activity in open-field test (crossing, rearing, grooming) [2]: no significant difference; Relationship between dose and antidepressant activity in FST (mice (immobility in FST)): as the dose increases, the antidepressant activity increases; Antidepressant activity in TST (mice (immobility in TST)): highly significant"
"O=C1CCc2ccc(OCc3nnc(SCc4ccc(C(F)(F)F)cc4)o3)cc2N1 [Compound 5h, 7-((5-((4-Trifluoromethylbenzyl)thio)-1,3,4-oxadiazol-2-yl)methoxy)-3,4-dihydroquinolin-2(1H)-one]",,2.73 ± 0.22,
"CC(=O)Nc1cccc(OCc2nnc(SCc3ccc(C)cc3)o2)c1 [Compound 10m, N-(3-((5-((4-Methylbenzyl)thio)-1,3,4-oxadiazol-2-yl)methoxy)phenyl)acetamide]",significant,,
